Laboratory results: article PMC8006165 (ACS Central Science, 2021)
Where “and” joins values, the source holds several entries; their conditions need not be identical. Equal entries are not always repeated.

What was measured:
[1] = molecular target: Salmonella enterica YihS (SQ-SF isomerase), as measured by SEC-MALS (Salmonella enterica) (UniProt Q8ZKT7); experiment: SEC-MALS
EcYihV [2] = molecular target: T1, EcYihV (Escherichia coli, UniProt P32143); experiment: SFP production, HPLC-MS/MS; assay type: biochemical; details: substrate inhibition; 1.0 mM ATP; pH 7.5, 5 mM MgCl2, 30 °C; no additive
T1 sequence (P32143 1-298): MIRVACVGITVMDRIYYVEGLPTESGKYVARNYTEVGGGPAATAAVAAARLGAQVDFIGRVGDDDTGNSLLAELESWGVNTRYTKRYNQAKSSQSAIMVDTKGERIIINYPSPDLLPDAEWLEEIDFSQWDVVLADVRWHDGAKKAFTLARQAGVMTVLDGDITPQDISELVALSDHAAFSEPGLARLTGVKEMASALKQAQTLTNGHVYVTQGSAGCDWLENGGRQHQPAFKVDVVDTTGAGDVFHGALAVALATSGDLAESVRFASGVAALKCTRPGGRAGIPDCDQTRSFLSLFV
Summary of the method: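 Recombinant E. coli YihV (36.6 nM) phosphorylating chemically synthesized sulfofructose (SF) to SFP. […] SFP formation was quantified by HPLC-MS/MS on a ZIC-HILIC column. Rates across SF concentrations were fitted to a substrate inhibition kinetic model.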

EcYihV [3] = molecular target: T1, EcYihV; experiment: effect of additive on SF phosphorylation, HPLC-MS/MS; assay type: biochemical; details: 1.0 mM ATP, varied SF, pH 7.5, 30 °C, activator
SeYihT = molecular target: T2, SeYihT (Salmonella enterica, UniProt Q9L7R9); experiment: X-ray structure, in-crystal cleavage of SFP; assay type: binding; details: covalent Schiff base with Lys193
T2 sequence (Q9L7R9 1-292): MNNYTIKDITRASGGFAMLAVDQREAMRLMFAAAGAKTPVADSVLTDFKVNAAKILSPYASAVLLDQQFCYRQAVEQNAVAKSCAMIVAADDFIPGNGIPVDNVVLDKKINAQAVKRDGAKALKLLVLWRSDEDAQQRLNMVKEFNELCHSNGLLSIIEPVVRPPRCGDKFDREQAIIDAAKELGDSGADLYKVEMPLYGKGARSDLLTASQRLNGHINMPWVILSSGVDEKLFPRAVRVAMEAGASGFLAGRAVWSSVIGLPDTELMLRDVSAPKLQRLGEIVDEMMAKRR

EcYihV [4] = molecular target: T1, EcYihV; experiment: X-ray structure of cocrystal; assay type: binding; details: with Mg; open and closed subunits
SEC-MALS = molecular target: the molecule itself; experiment: SEC-MALS
purified protein [5] = substrate: Nc1ncnc2c1ncn2[C@@H]1O[C@H](COP(=O)(O)OP(=O)(O)OP(=O)(O)O)[C@@H](O)[C@H]1O; experiment: purified protein; details: 1.0 mM SF, 25 mM BTP pH 7.5, 25 mM KCl, 5 mM MgCl2, 30 °C
purified protein [6] = substrate: O=C(COP(=O)(O)O)[C@@H](O)[C@H](O)[C@H](O)CS(=O)(=O)O; experiment: purified protein; details: SFP to SLA and DHAP

“Salmonella enterica YihS (SQ-SF isomerase), as measured by SEC-MALS (from UniProt Q8ZKT7 2-413) (enzyme)” showed a stoichiometry N [1] of 6.

With O=S(=O)(O)C[C@H]1OC(O)(CO)[C@@H](O)[C@@H]1O (some centres unmarked) [SF, 6-deoxy-6-sulfofructose] the “KI” value (EcYihV [2]) was 8.5 ± 2.8 mM.

For C=C(OP(=O)(O)O)C(=O)O [PEP], the “effect of additive on SF phosphorylation, HPLC-MS/MS” value (EcYihV [3]; 10 mM PEP) was “by F6P, FBP, PEP, and citrate (through effects on kcat/KM)”.

With O=P(O)(O)OC[C@H]1OC(O)(COP(=O)(O)O)[C@@H](O)[C@@H]1O (some centres unmarked) [FBP] the “effect of additive on SF phosphorylation, HPLC-MS/MS” value (EcYihV [3]; 10 mM FBP) was “by F6P, FBP, PEP, and citrate (through effects on kcat/KM)”.

In the case of O=C(CO)COP(=O)(O)O [DHAP], the “X-ray structure, in-crystal cleavage of SFP” value (SeYihT) is reported as “a new Schiff base formed with a DHAP molecule could be modeled”.

With Nc1ncnc2c1ncn2[C@@H]1O[C@H](COP(=O)(O)OP(=O)(O)NP(=O)(O)O)[C@@H](O)[C@H]1O [AMPPNP] the “X-ray structure of cocrystal” value (EcYihV [4]) was “AMPPNP resulted in the EcYihV·AMPPNP·Mg complex showing a surface-accessible nucleotide binding site”.

B1: E. coli YihT (sulfofructose-1-phosphate aldolase) (enzyme, UniProt P32141 1-292, looked up)
chain: MNKYTINDITRASGGFAMLAVDQREAMRMMFAAAGAPAPVADSVLTDFKVNAAKALSPYASAILVDQQFCYRQVVEQNAIAKSCAMIVAADEFIPGNGIPVDSVVIDRKINPLQIKQDGGKALKLLVLWRSDEDAQQRLDMVKEFNELCHSHGLVSIIEPVVRPPRRGDKFDREQAIIDAAKELGDSGADLYKVEMPLYGKGPQQELLCASQRLNDHINMPWVILSSGVDEKLFPRAVRVAMTAGASGFLAGRAVWASVVGLPDNELMLRDVCAPKLQQLGDIVDEMMAKRR
With B1 the “stoichiometry N” value (SEC-MALS) was 4.

B2: E. coli YihV (sulfofructose kinase) (enzyme, UniProt P32143 1-298, looked up)
chain: T1 sequence (P32143 1-298)
B2 was tested, and the “stoichiometry N” value (SEC-MALS) was 2 and 4, the Km (purified protein [5]) was 1000 ± 200 µM and the kcat (purified protein [5]) was 3.1 s⁻¹. It also gave a kcat/Km (purified protein [5]) of 3200 M⁻¹ s⁻¹.

B3: Salmonella enterica YihT (sulfofructose-1-phosphate aldolase) (enzyme, UniProt Q9L7R9 1-292, looked up)
chain: T2 sequence (Q9L7R9 1-292)
For B3, the “stoichiometry N” value (SEC-MALS) was 4, the Km (purified protein [6]) was 3570 ± 420 µM and the kcat (purified protein [6]) was 47.7 ± 2.4 s⁻¹.
